Compound activity as filed in PubChem.
A selection: hits, their analogues and other compounds. The true share with any hit is near 9.6%.
BaF3 parental: reduces parental Ba/F3 cell viability, JAK2V617F counter-screen | CellTiter-Glo ATP luminescence | inhibition, % at 5.6 µM | 220,000 tested, 1.1% active | AID 1486;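 active = inhibition above a per-campaign cutoff, the mean inhibition of all tested compounds plus 3 SD, cut at about 27% in these data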
Ba/F3 V617F tox: reduce viability of Ba/F3 cells dependent on JAK2V617F; Ba/F3 EpoR-JAK2V617F viability, ATP luminescence; inhibition, % at 5.6 µM; 220,000 tested, 1.1% active;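 active = inhibition above the campaign mean plus 3 SD over all tested compounds, cut at about 24% in these data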;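 also: cytokine-independent growth of Ba/F3 cells driven by EpoR plus mutant JAK2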
bCat nuc transl: modulators of beta-catenin nuclear translocation; HeLa beta-catenin nuclear translocation, immunofluorescence imaging; nuclear translocation activity, % at 5 µM; 190,000 tested, 0.3% active; AID 1665;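 active = nuclear translocation activity above 50% at 5 µM, with a well cell count of 50 or more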;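 also: per-cell ratio of nuclear to cytoplasmic median beta-catenin stain intensity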
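Assay system: human HeLa cells, native beta-catenin; doses: 5 µM primary, 0.02–20 µM confirmation; incubation: compound treatment 24 h, 37°C, 5% CO2; technique: fluorescence imaging of beta-catenin antibody stain plus DAPI; measure: % activation, nuclear-to-cytoplasmic median beta-catenin signal ratio per cell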
L major viab: inhibitors of Leishmania major promastigote growth | inhibition, % at 10 µM | Leishmania major promastigotes, resazurin fluorescence viability | 200,000 tested, 9% active | AID 1063; in the data active = inhibition above about 50%;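 also: promastigotes grown with compound for 44 hours at 28 °C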
MT stabilize HCS: stabilizes microtubules in HeLa cells; HeLa tubulin immunostaining HCS, 24 h; share of cells brighter than vehicle mean+2SD; % tubulin-high responders, % at 10 µM; 200,000 tested, 0.83% active; AID 2205;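 active = plate Z-score above 3 for both tubulin-high and condensed-nucleus cell shares, with cell loss under 80%, at 10 µM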;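 also: anti alpha tubulin signal scored within the nucleus-defined area of each cell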
APP 5UTR inh: APP translation inhibition | AID 1285 | SH-SY5Y APP 5'UTR-luciferase reporter, luminescence | inhibition, % at 2 µM | 190,000 tested, 0.82% active;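 active = inhibition above a set limit, derived from the sample mean plus 3 SD, cut at about 45% in these data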
Hits are given with their value; n = inactive; x = not tested or not shown.

SMILES	BaF3 parental	Ba/F3 V617F tox	bCat nuc transl	L major viab	MT stabilize HCS	APP 5UTR inh
CCOc1ccccc1CN1CCN(Cc2csc(C(C)=O)c2)CC1CCO (centres undefined)	n	n	n	73	n	n
O=C(/C=C/c1ccco1)NC(=S)Nc1ccc(N2CCOCC2)c(Cl)c1	n	n	n	n	48	n
CCC(=O)Nc1ccc(C(=O)Cn2ncc(Cl)c(Cl)c2=O)cc1	45	78	n	x	x	x
CN(C)N1C(N)=C(C#N)C(c2ccsc2)C2=C1CCCC2=O (centres undefined)	n	n	x	n	n	n
Cc1cccc(NC(=S)NC(=O)/C=C/c2ccco2)c1	78	72	52	n	22	62
CCOc1cc(/C=N/n2nnnc2N)ccc1OCc1c(C)no[n+]1[O-]	97	n	n	n	n	n
CN1CCN(NC(=O)c2ccc(Br)c(S(=O)(=O)N3CCOCC3)c2)CC1	n	n	n	n	n	n
CCOC(=O)C1CCCN(CCC(=O)Nc2ccc(C)c(C)c2)C1 (centres undefined)	n	n	n	n	n	n
NC(=O)c1ccccc1N/C=C/C(=O)c1ccc(Cl)cc1	n	n	x	n	n	n
CSCC[C@H](NC(=O)c1ccc(Cl)c(S(=O)(=O)N2CCCC2)c1)c1nc2ccccc2[nH]1	n	n	n	n	n	n
CC(C)Oc1cccc(C(=O)NC(=S)Nc2cccc(NC(=O)c3ccccc3Cl)c2)c1	n	n	n	86	n	n
CCCC(C)c1nnc(NC(=O)c2cc(C(=O)OC)cc([N+](=O)[O-])c2)s1 (centres undefined)	n	n	n	96.8	n	n
O=C(c1ccccn1)N(Cc1ccco1)C1(C(=O)NC2CCCC2)CCCCC1	45	n	x	n	n	n
O=c1cc([O-])[n+]2c3n1CCCN3CCC2	n	n	n	n	n	n
O=C1NC(=S)N/C1=C\C=C\c1ccccc1	n	n	n	x	x	x
c1ccc2c(N3CCCCC3)nc(N3CCCC3)nc2c1	n	n	x	99	n	n
CC(=O)c1cc2c(cc1NC(=O)c1ccccc1C)OCO2	n	n	n	n	n	n
O=c1[nH]c(-c2ccccn2)nc(C(F)(F)F)c1Br	28	n	n	97	n	n
Cc1ccc(N/N=C(\C#N)C(N)=S)cc1C	n	n	n	50	n	n
COc1cccc(/C=N/NC(=O)c2cc3c(OC)cccc3[nH]2)c1OC	n	n	n	n	n	n
O=C(O)CSC1=NC(=Nc2cccc(Cl)c2)C2(CCCCC2)N1c1ccccc1	n	n	n	n	n	n
COc1cc(C(=O)N2CCN(c3cccc(C)c3C)CC2)cc(OC)c1OC	70.7	69.7	64.0	n	n	94.6
O=C1OCC2=C1C(c1ccc(F)cc1)Sc1ccccc1N2 (centres undefined)	n	n	n	n	n	n
CC(=O)Nc1ccc(N=Nc2ccc(O)cc2)cc1	n	n	n	52	n	n
Cn1c(=O)n(C)c2cc(/C=N/N=C3/NC(=O)C(CC(=O)O)S3)ccc21 (centres undefined)	n	n	n	n	n	n
SMILES	BaF3 parental	Ba/F3 V617F tox	bCat nuc transl	L major viab	MT stabilize HCS	APP 5UTR inh
CCCCN=C1CC(C)(C)CC(=O)/C1=C(/O)CCC	n	n	n	x	x	x
CCOC(=O)Cn1nnnc1C(CC)N(Cc1ccccc1)Cc1cc2cc(C)ccc2[nH]c1=O (centres undefined)	n	n	n	96.9	n	n
Cc1ccc2cc(C(c3nnnn3Cc3ccccc3)N3CCc4ccccc43)c(=O)[nH]c2c1 (centres undefined)	n	n	x	n	n	x
CNCc1cc(Br)c(OCC(=O)Nc2ccccc2OC)c(OC)c1	n	n	n	99.8	n	n
O=C(/C=C/c1ccc([N+](=O)[O-])cc1)NNC(=O)C1CC1	50	44	n	n	n	n
O=C(/C=C\c1ccccc1)Oc1cccc2cccnc12	n	n	n	97.7	n	n
c1ccc2c(c1)N1CCCN=C1N2CCN1CCCCC1	n	n	n	n	n	n
Cc1cnn(-c2cc(N/N=C/c3ccccc3Cl)ncn2)c1	n	n	n	n	n	n
CCc1nc(C)cn1S(=O)(=O)c1cc(F)ccc1OC	n	n	n	n	n	n
CC(C)N1CCc2c(sc(NC(=O)c3cc4cc([N+](=O)[O-])ccc4s3)c2C(N)=O)C1	n	n	n	100	n	n
Cc1ccc(CSCc2ccc(C(=O)NCCCN3CCOCC3)o2)cc1	n	n	n	n	n	n
COc1ccc(CC(=O)Nc2cccc(-c3cn4ccccc4n3)c2)cc1	n	n	n	n	n	n
CC(=O)Nc1ccc(S(=O)(=O)NCc2ccncc2)cc1	37.0	32.0	n	n	n	n
Cc1ccc(NC(=O)CN(C)C(=O)c2ccc(Cl)c([N+](=O)[O-])c2)cc1	n	n	n	n	n	n
COCCOC(=O)/C(=C\c1cc(C(C)(C)C)c(O)c(C(C)(C)C)c1)C(C)=O	n	n	n	x	x	x
